In the library only some 1.1% were active in any assay of this set; here they are far more common.
Diaphorase act: counter-screen for diaphorase-based assays: diaphorase activators and chemical reducers | Diaphorase/resazurin coupled assay, resorufin fluorescence, 16 min; active compounds read high; 1 = vehicle wells, 0 = NADH-free wells | activation factor at 20 µM | 190,000 tested, 0.005% active;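 active = diaphorase activity raised at least twofold by the compound at 20 µM; inactive = activation factor below 2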
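Test system: Clostridium kluyveri diaphorase, purified enzyme. Buffer or medium: 50 mM HEPES pH 7.4 buffer plus MgCl2 and Tween 20. Also added: 0.114 mM NADH and 0.1 mM resazurin, final amounts. Dosing: compound 20 µM once, DMSO 1%. Schedule: 16 min enzyme reaction, ambient temperature. Detection: fluorescence of resorufin, 544 nm excitation, 590 nm emission.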
G6PDH CS: counter-screen for G6PDH assay hits: L. mesenteroides G6PDH inhibition; AID 1020; 200,000 tested, 0.12% active; inhibition, % at 5 µM; Purified L. mesenteroides G6PDH, diaphorase/resazurin coupled fluorescence, 45 min; in the data active = inhibition above about 50%
Redox H2O2 prof: compounds producing H2O2 with reducing agent – biochemical, NIH compound library profiling, artefact control for MLSCN library redox annotation, primary screen | DTT-dependent redox cycling H2O2, phenol red/HRP absorbance; 100% = 100 µM peroxide control, 0% = buffer | activation, % at 10 µM | 200,000 tested, 0.03% active | AID 878;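 active = activation of at least 50% relative to the plate's high and low controls in the primary single-dose screen; inactive = activation below 50%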;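 note: compound incubated with DTT at 0.8 mM final as the reducing agent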
PMI act hi M6P: activators of human phosphomannose isomerase at near-saturating mannose 6-phosphate. coupled PMI enzyme assay, resazurin fluorescence, 20 min; active compounds read high; 1 = untreated enzyme, 0 = substrate-free blank. P34949. AID 1216. activation factor at 20 µM. 190,000 tested, 0.34% active;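 active = activation factor of 2 or more at 20 µM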
Target sequence (P34949 whole entry, looked up): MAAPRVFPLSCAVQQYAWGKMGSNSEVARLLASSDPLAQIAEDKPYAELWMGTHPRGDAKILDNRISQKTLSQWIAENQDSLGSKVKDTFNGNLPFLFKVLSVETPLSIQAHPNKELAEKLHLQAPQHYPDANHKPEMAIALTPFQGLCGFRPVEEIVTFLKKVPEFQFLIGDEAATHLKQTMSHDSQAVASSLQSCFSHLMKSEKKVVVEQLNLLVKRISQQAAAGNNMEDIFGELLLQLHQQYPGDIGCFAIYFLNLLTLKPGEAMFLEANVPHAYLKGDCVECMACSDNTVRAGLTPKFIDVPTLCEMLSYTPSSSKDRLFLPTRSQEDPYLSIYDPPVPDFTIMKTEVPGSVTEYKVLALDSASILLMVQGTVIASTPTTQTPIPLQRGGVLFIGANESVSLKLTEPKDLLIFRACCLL
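Technique: Diaphorase-driven resazurin-to-resorufin fluorescence, excitation 544, emission 590 nm | Assay system: Human PMI in coupled enzyme assay | Times: Enzyme reaction with compound 20 min at room temperature | Medium: HEPES-buffered pH 7.4 with magnesium and detergent | Reagent: Mannose-6-phosphate 1.0 mM (near-saturating) plus 0.22 mM NADP+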
Diaphorase inh: diaphorase inhibition or chemical oxidation counter-screen; inhibition, % at 20 µM; 190,000 tested, 0.69% active; diaphorase resazurin-to-resorufin fluorescence, NADH, 16 min; bacterial (C. kluyveri) enzyme, not human;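 active = primary screen inhibition at 20 µM above a set limit, cut at about 50% in these data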
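Assay system: diaphorase enzyme from Clostridium kluyveri; Input: enzyme working solution with 0.14 U/mL diaphorase; Timing: 16 min at room temperature; Technique: resorufin fluorescence, excitation 544 nm, emission 590 nm; Benchmarks: positive control minus NADH, DMSO neutral control.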
PMI activator: phosphomannose isomerase (human) activation; P34949; 190,000 tested, 0.005% active; purified human PMI, coupled resazurin fluorescence, 20 min; active compounds read high; 1 = vehicle control, 0 substrate-free wells; activation factor at 20 µM;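 active = activation factor of 2 or more at 20 µM, relative to plate controls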
A number is an active result; - = inactive.

SMILES	Diaphorase act	G6PDH CS	Redox H2O2 prof	PMI act hi M6P	Diaphorase inh	PMI activator
Cc1ccc(S(=O)(=O)NCC(=O)N(c2ccccc2)C(C(=O)NCc2ccccc2)c2ccco2)cc1 (stereo unspecified)	-	-	-	-	51	-
O=C(c1ccc(Cl)cc1)C1C2C(=O)N(c3ccccc3)C(=O)C2C2CCCN21 (stereo unspecified)	-	-	-	2	-	-
COC(=O)c1cc(OC)c(OC)cc1NC(=O)C(C)c1ccc([N+](=O)[O-])cc1 (stereo unspecified)	-	-	-	-	-	-
c1ccc(C2=Nn3c(nnc3-c3ccco3)SC2)cc1	-	-	-	-	73	-
O=C(O)c1ccc(NCCc2ccc(Cl)cc2)c([N+](=O)[O-])c1	-	-	-	-	-	-
Cc1c2ccccc2nc2c(F)c(NCCO)c(F)c(F)c12	-	-	-	-	53	-
Cc1cc(=S)[nH]c2ccccc12	-	-	-	2.1	-	-
O=C(/C=C1\NCC2c3ccccc3CCN2C1=O)c1ccccc1 (stereo unspecified)	-	-	-	2.6	-	-
O=C(c1ccc(Cl)cc1)[C@@H]1[C@@H]2C(=O)N(c3ccccc3)C(=O)[C@@H]2C2c3ccccc3C=NN21 (stereo partly specified)	-	-	-	-	-	-
CN1c2ccsc2/C(=N/Nc2ccccc2)CS1(=O)=O	-	-	-	2.1	-	-
O=C(N/N=C/c1ccc(N2CCCCC2)o1)c1ccccc1	-	-	-	-	-	-
Cc1ccc2[nH]c(=S)cc(C)c2c1	-	-	-	-	-	-
Cc1c(Cl)cccc1NC(=O)COC(=O)c1c2c(nc3ccccc13)CCN(Cc1ccccc1)C2	-	-	-	-	-	-
CSc1ccc(/C=N/Nc2cccc(C(=O)O)c2)cc1	-	-	-	-	-	-
CC(Cc1ccsc1)NC(=O)CCc1nnc(COc2ccccc2)o1 (stereo unspecified)	-	-	-	-	-	-
Cc1cccc(C(=O)NC(=S)NNC(=O)c2ccc(Cl)cc2)c1	-	-	-	-	-	-
CSc1ccc(/C=N/NC(=O)c2ccccc2Cl)cc1	-	-	-	-	58	-
COc1ccccc1S(=O)(=O)Nc1ccc2cn[nH]c2c1	-	-	-	-	-	-
O=C1NC(=S)S/C1=C\c1ccc(SCc2ccco2)o1	-	-	-	-	81	-
Cc1cccc(CSc2nc3c(c(-c4cccs4)c2C#N)CN(C)CC3)c1	-	-	-	-	58.4	-
O=[N+]([O-])c1ccc(Cl)c(C2Nc3cccc4cccc(c34)N2)c1	-	-	-	-	57	-
C/C(=N\NC(=O)c1cccc(N/N=C(\C)c2cc(O)ccc2O)c1)c1cc(O)ccc1O	-	-	-	3	-	-
CC(C)(C)C1=CC(=O)C(=O)C(C(C)(C)C)=C1	-	-	-	-	73	-
CCCCn1c(NS(=O)(=O)c2ccccc2)c(S(=O)(=O)c2ccc(C)cc2)c2nc3ccccc3nc21	-	-	100	-	-	-
CCOc1cc(/C=N/Nc2cccc(C(=O)O)c2)ccc1OCC(=O)N1CCCCC1	-	-	-	2.3	-	-
SMILES	Diaphorase act	G6PDH CS	Redox H2O2 prof	PMI act hi M6P	Diaphorase inh	PMI activator
CN(C)c1ccc(/C=N/NC(=O)c2ccccc2Cl)cc1	-	-	-	-	-	-
CSc1nnc(-c2cc(-c3ccc(C)cc3)nc3ccccc23)o1	-	-	-	-	-	-
O=C(Cc1ccccc1)NC(NNc1ccccc1)(C(F)(F)F)C(F)(F)F	-	-	-	2.5	-	-
Cn1cc(/C=N/Nc2ccccc2)c2ccccc21	-	-	-	2.5	-	-
C/C(=N\NC(=O)c1cccc(N/N=C(\C)c2ccco2)c1)c1ccco1	-	-	-	-	-	-
COc1cc2c(cc1OC)C(c1ccccc1)N(S(C)(=O)=O)CC2 (stereo unspecified)	-	-	-	-	82	-
CCOC(=O)c1cc(NC(=O)c2ccc(C)cc2)c(=O)oc1C(F)(F)F	-	-	-	2.6	-	-
Nn1cc(-c2ccccc2)nc1SCC(=O)N1CCN(S(=O)(=O)c2ccc3ccccc3c2)CC1	-	-	-	-	-	-
COc1ccc(CNc2ccc3cn[nH]c3c2)c(OC)c1OC	-	-	-	-	56.7	-
O=C(C1=C[C@@H]2[C@H]3C(=O)N(c4cccc(Cl)c4)C(=O)[C@H]3[C@@H](C(=O)c3ccc(Cl)cc3)N2C=C1)c1ccccc1	-	-	-	2.2	-	-
CCCC1=NN2C(=N)/C(=C\c3ccc(SCc4ccco4)o3)C(=O)N=C2S1	-	-	-	-	51	-
CC(Oc1ccc(Br)cc1)c1nc2c3ccccc3nc(=S)n2[nH]1 (stereo unspecified)	-	-	-	-	85	-
Cc1ccc2[nH]c(=O)c3cc(C(=O)N(CCCOC(C)C)Cc4ccco4)sc3c2c1	-	-	-	-	-	-
COc1ccc(N=Nc2nc3ccc(Br)cc3n2C)cc1	-	-	-	2.2	-	-
CC(Sc1n[nH]c(N)n1)C(=O)Nc1ccc(Cl)cn1 (stereo unspecified)	-	-	-	-	-	-
CC(=O)c1cc2c(cc1NS(=O)(=O)c1ccccc1F)OCO2	-	-	-	-	-	-
COc1cc(/C=C2\SC(=O)N(Cc3ccc(F)cc3)C2=O)cc([N+](=O)[O-])c1O	-	-	-	-	-	-
CCOc1ccccc1N1C(=O)CC(Sc2n[nH]c(-c3ccccc3)n2)C1=O (stereo unspecified)	-	-	-	-	-	-
Cc1cc(C)n2nc(SC(C)C(=O)Nc3ccc(Cl)cn3)nc2n1 (stereo unspecified)	-	-	-	-	66	-
C/C(CC(=O)NC1CCCCC1)=N\NC(=O)Cc1ccc(-c2ccccc2)cc1	-	-	-	-	-	-
CCOC(=O)C1CC(c2ccccc2)=NNC1=O (stereo unspecified)	-	-	-	-	-	-
Cc1cc(O)c(C=Nc2cccc(Cl)c2)c(=O)o1	-	-	-	-	-	-
Cc1ccc(NC(=O)C(=O)NCC2CCCO2)cc1 (stereo unspecified)	-	-	-	-	-	-
NNC(=O)c1cc(O)c(O)c(O)c1	-	-	-	-	65	-
COCCSc1ccccc1C(=O)Nc1ccccc1C#N	-	-	-	-	-	-
O=C1OC(Nc2ccc3ncccc3c2)c2ccccc21 (stereo unspecified)	-	-	-	-	56.3	-
CCCOC(=O)C1=C(C)N(C)C(=O)NC1c1cc2c(cc1[N+](=O)[O-])OCO2 (stereo unspecified)	-	-	-	-	-	-
CCCCn1nnnc1SCC(=O)Nc1ccc(F)cc1	-	-	-	-	-	-

Screening results as filed in PubChem BioAssay.
